The source made the active and inactive calls. The rule behind the calls is not given here.
Columns and labels:
Mus musculus [1] = assay: Immunostimulatory activity in C57BL/6J mouse assessed as increase in IFNgamma level at 2 ug, iv upto 24 hrs by ELISA; assay type: functional, organism-based
In short: (§1)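 Mice were 8-week C57BL/6J kept under SPF conditions. Glycolipid was dissolved in DMSO (1.0 mg/mL, 80 °C, 30 min), diluted to 200 µg/mL in PBS with 0.5% Tween20, then to 10 µg/mL in PBS. A 200 µL dose (2 µg/mouse) was given iv. Retro-orbital plasma was taken at 3–60 h. IFN-γ was read by ELISA and IL-4 by CBA. Data are mean ± SD of 3 mice, repeated 3 times.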

Mus musculus [2] = assay: Immunostimulatory activity in C57BL/6J mouse assessed as increase in IL12p70 level at 2 ug, iv from 3 to 12 hrs by cytometric bead array method relative to KRN7000; assay type: functional, organism-based
In short: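 Eight-week SPF C57BL/6J mice received 2 µg glycolipid iv (200 µL of 10 µg/mL in PBS, from a DMSO stock diluted in PBS/0.5% Tween20). Plasma was collected from the retro-orbital plexus with heparinized capillaries at 3, 6, 12, 24, 36, 48 and 60 h. IL-12p70 was quantified by cytometric bead array.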

Mus musculus [3] = assay: Immunostimulatory activity in C57BL/6J mouse assessed as increase in IL4 level at 2 ug, iv by cytometric bead array method; assay type: functional, organism-based; in short: as §1
Mus musculus [4] = assay: Immunostimulatory activity in C57BL/6J mouse assessed as IFNgamma level at 2 ug, iv upto 24 hrs by ELISA relative to KRN7000; assay type: functional
Mus musculus [5] = assay: Immunostimulatory activity in C57BL/6J mouse assessed as IL4 level at 2 ug, iv by cytometric bead array method relative to KRN7000; assay type: functional
Mus musculus [6] = assay: Immunostimulatory activity in C57BL/6J mouse assessed as IFNgamma level at 5 ug, ip at 16 hrs by sandwich ELISA relative to KRN7000; assay type: functional
Mus musculus [7] = assay: Immunostimulatory activity in C57BL/6J mouse assessed as IL4 level at 5 ug, ip at 2 hrs by sandwich ELISA relative to KRN7000; assay type: functional

| Structure (SMILES) | Activity (Mus musculus [1]) | Activity (Mus musculus [3]) | other results |
| --- | --- | --- | --- |
| CCCCCCCCCCCCCC[C@@H](O)[C@@H](O)[C@H](CO[C@H]1O[C@H](CO)[C@H](O)[C@H](O)[C@H]1O)NC(=O)CCCCCc1ccccc1 | inactive | – | – |
| CCCCCCCCCCCCCCCCCCCCCCCCNC(=O)N[C@@H](CO[C@H]1O[C@H](COC)[C@H](O)[C@H](O)[C@H]1O)[C@H](O)[C@H](O)CCCCCCCCCCCCCC | Active | – | Activity (Mus musculus [2]): Active |
| CCCCCCCCCCCCCCCCCCCCCCCCCC(=O)N[C@@H](CS[C@H]1O[C@H](CO)[C@H](O)[C@H](O)[C@H]1O)[C@H](O)[C@H](O)CCCCCCCCCCCCCC | inactive | – | – |
| CCCCCCCCCCCCCCCCNC(=S)N[C@@H](CO[C@H]1O[C@H](CO)[C@H](O)[C@H](O)[C@H]1O)[C@H](O)[C@H](O)CCCCCCCCCCCCCC | inactive | inactive | – |
| CCCCCCCCCCCCCCCCCC(=O)N[C@@H](CO[C@H]1O[C@H](CO)[C@H](O)[C@H](O)[C@H]1O)[C@H](O)[C@H](O)CCCCCCCCCCCCCC | – | – | Activity (Mus musculus [4]): 10%; Activity (Mus musculus [5]): 40% |
| CCCCCCCCCCCCCC[C@@H](O)[C@@H](O)[C@H](CO[C@H]1O[C@H](CO)[C@H](O)[C@H](O)[C@H]1O)NC(=O)NCCCCCCCC | Active | Active | – |
| CCCCCCCCCCCCCCCCCCCCCCCCCC(=O)N[C@@H](CO[C@H]1C[C@H](COC)[C@H](O)[C@H](O)[C@H]1O)[C@H](O)[C@H](O)CCCCCCCCCCCCCC | Active | – | – |
| CCCCCCCCCCCCCCCCNC(=O)N[C@@H](CO[C@H]1O[C@H](CO)[C@H](O)[C@H](O)[C@H]1O)[C@H](O)[C@H](O)CCCCCCCCCCCCCC | Active | Active | – |
| CCCCCCCCCCCCCCCCCCCCCCCCCC(=O)N[C@@H](CO[C@H]1C[C@H](CO)[C@H](O)[C@H](O)[C@H]1O)[C@H](O)[C@H](O)CCCCCCCCCCCCCC | Active | – | – |
| CCCCCCCCCCCCCCCCCCCCCCCCC(F)(F)C(=O)N[C@@H](CO[C@H]1O[C@H](CO)[C@H](O)[C@H](O)[C@H]1O)[C@H](O)[C@H](O)CCCCCCCCCCCCCC | – | – | Activity (Mus musculus [6]): 50%; Activity (Mus musculus [7]): 100% |
| CCCCCCCCCCCCCC[C@@H](O)[C@@H](O)[C@H](CO[C@H]1O[C@H](CO)[C@H](O)[C@H](O)[C@H]1O)NC(=O)NCCCCCc1ccccc1 | inactive | inactive | – |
| CCCCCCCCCCCCCCCCCCCCCCCCCC(=O)N[C@@H](CO[C@H]1O[C@H](CO)[C@H](O)[C@H](O)[C@H]1O)[C@H](O)[C@H](O)CCCCCCCCCCCCCC | – | Active | – |
| CCCCCCCCCCCCCCCCCCCCCCCCCC(=O)N[C@@H](CC[C@H]1O[C@H](CO)[C@H](O)[C@H](O)[C@H]1O)[C@H](O)[C@H](O)CCCCCCCCCCCCCC | Active | – | – |
| CCCCCCCCCCCCCCCCCCCCCCCCNC(=O)N[C@@H](CO[C@H]1O[C@H](CO)[C@H](O)[C@H](O)[C@H]1O)[C@H](O)[C@H](O)CCCCCCCCCCCCCC | Active | – | Activity (Mus musculus [2]): Active |

Reference: ChEMBL document CHEMBL2062400, “RCAI-84, 91, and 105-108, ureido and thioureido analogs of KRN7000: their synthesis and bioactivity for mouse lymphocytes to produce Th1-biased cytokines” (Bioorg Med Chem, 2012)
